From ChEMBL document CHEMBL1122190, “Mammary tumor inhibiting effect of 3,3'-diacetoxy-alpha, beta-dialkylstilbenes and of related stilbene oxides” (1982)

Experiments:
Mus musculus [1] = assay: Effect on estrogen and progesterone receptors positive hormone-dependent postmenopausal human mammary carcinoma tumor growth in nude mice at 3.0 mg/kg/day; format: functional
How it was run: (§1)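 Nude mice carried serially transplanted hormone-dependent human mammary carcinoma. Compounds in olive oil were given sc 6 times a week for 4-5 weeks. Two tumor diameters were measured weekly, and size at treatment start was set as 1. Tumor size was averaged after 5 weeks of therapy.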

[2] = biological target: T1, Estrogen receptor (Mus musculus) (UniProt O08537+P19785); assay: Percent inhibition of estrone-stimulated uterine growth in immature mouse at 100 ug dose; format: functional
T1 sequence (O08537 whole entry, looked up): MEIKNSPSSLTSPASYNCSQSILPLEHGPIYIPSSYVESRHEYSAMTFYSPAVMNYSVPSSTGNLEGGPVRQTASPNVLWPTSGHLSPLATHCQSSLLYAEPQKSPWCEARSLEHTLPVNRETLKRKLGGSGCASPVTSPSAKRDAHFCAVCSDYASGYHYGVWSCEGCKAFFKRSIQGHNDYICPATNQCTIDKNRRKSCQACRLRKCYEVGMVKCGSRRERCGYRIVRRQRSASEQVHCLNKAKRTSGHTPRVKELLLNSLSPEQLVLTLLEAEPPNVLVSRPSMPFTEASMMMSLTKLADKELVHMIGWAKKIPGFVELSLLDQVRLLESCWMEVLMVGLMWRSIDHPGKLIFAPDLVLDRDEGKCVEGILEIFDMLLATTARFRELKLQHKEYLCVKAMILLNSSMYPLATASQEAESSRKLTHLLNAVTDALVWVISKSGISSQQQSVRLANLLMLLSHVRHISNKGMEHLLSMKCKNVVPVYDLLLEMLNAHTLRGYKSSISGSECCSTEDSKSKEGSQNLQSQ
T1 sequence (P19785 whole entry, looked up): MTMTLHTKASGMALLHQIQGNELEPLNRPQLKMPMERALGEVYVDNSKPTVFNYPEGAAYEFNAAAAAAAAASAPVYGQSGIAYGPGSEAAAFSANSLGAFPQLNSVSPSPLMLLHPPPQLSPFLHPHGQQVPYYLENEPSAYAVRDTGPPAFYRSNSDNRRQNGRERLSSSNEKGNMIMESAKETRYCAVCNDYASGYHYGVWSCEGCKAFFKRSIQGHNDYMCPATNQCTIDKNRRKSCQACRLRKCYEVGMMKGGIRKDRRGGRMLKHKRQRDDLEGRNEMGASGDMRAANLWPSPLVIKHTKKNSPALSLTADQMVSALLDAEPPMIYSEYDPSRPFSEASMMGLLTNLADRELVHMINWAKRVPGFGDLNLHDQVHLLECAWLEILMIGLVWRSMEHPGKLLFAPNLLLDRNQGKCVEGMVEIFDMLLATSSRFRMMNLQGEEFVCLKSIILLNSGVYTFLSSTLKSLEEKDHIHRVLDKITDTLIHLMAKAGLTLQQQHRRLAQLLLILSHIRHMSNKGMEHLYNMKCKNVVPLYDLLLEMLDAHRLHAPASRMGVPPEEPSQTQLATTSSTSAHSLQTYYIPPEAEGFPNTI
How it was run: (§2)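 Dorfman uterine weight test in immature female NMRI mice, ten per group, 20 days old and 10-12 g at start. Compounds were given in olive oil sc once daily for 3 days. Mice were killed 24 h after the last injection, and uteri were removed, dried at 100 °C for 24 h and weighed.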

[3] = biological target: T1, Estrogen receptor (Mus musculus); assay: Antiuterotrophic activity in mice at 5 ug dose; format: functional; how it was run: as §2
[4] = biological target: T1, Estrogen receptor (Mus musculus); assay: Uterotrophic activity in mice at 10 ug dose; format: functional, tissue-based; conditions: Uterus; how it was run: as §2
[5] = biological target: T1, Estrogen receptor (Mus musculus); assay: Antiuterotrophic activity in mice at 100 ug dose; format: functional; how it was run: as §2
[6] = biological target: T1, Estrogen receptor (Mus musculus); assay: Antiuterotrophic activity in mice at 50 ug dose; format: functional; how it was run: as §2
[7] = biological target: T1, Estrogen receptor (Mus musculus); assay: Uterotrophic activity in mice at 100 ug dose; format: functional, tissue-based; conditions: Uterus; how it was run: as §2
[8] = system: Estrogen receptor (Bos taurus); assay: In vitro relative binding affinity for Estrogen receptor compared to [3H]estradiol
[9] = biological target: T1, Estrogen receptor (Mus musculus); assay: Uterotrophic activity in mice at 1000 ug dose; format: functional, tissue-based; conditions: Uterus
How it was run: (§3)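 Dorfman uterine weight test in immature female NMRI mice (20 days old at start, 10-12 g; ten per group). Compound given sc daily in olive oil for 3 days. Animals killed 24 h after last injection; uteri removed, dried at 100 °C for 24 h and weighed.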

[10] = biological target: T1, Estrogen receptor (Mus musculus); assay: Percent inhibition of estrone-stimulated uterine growth in immature mouse at 5 ug dose; format: functional; how it was run: as §2
[11] = biological target: T1, Estrogen receptor (Mus musculus); assay: Percent inhibition of estrone-stimulated uterine growth in immature mouse at 50 ug dose; format: functional; how it was run: as §2
Rattus norvegicus [12] = assay: Percent remission of DMBA-induced hormone-dependent mammary carcinoma in rats at 1.0 mg/kg/day; format: functional
How it was run: (§4)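 Female Sprague-Dawley rats received a single 20 mg DMBA dose by gastric intubation at 50 days of age. About 4 weeks later, rats bearing at least one tumor >140 mm² were grouped in tens. Compounds in olive oil were given sc 6 times a week for 28 days. Tumor area (length × width) was measured twice weekly.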

Rattus norvegicus [13] = assay: Effect on DMBA-induced hormone-dependent mammary carcinoma tumor number in rats at 2.0 mg/kg/day; format: functional; how it was run: as §4
Rattus norvegicus [14] = assay: Effect on DMBA-induced hormone-dependent mammary carcinoma tumor number in rats at 1.0 mg/kg/day; format: functional; how it was run: as §4
Rattus norvegicus [15] = assay: Effect on DMBA-induced hormone-dependent mammary carcinoma tumor growth in rats at 2.0 mg/kg/day; format: functional; how it was run: as §4
Rattus norvegicus [16] = assay: Percent progression of DMBA-induced hormone-dependent mammary carcinoma in rats at 4.0 mg/kg/day; format: functional; how it was run: as §4
Rattus norvegicus [17] = assay: Effect on DMBA-induced hormone-dependent mammary carcinoma tumor growth in rats at 1.0 mg/kg/day (initial tumor number); format: functional; how it was run: as §4
Rattus norvegicus [18] = assay: Effect on DMBA-induced hormone-dependent mammary carcinoma tumor number in rats at 4.0 mg/kg/day; format: functional; how it was run: as §4
Rattus norvegicus [19] = assay: Percent progression of DMBA-induced hormone-dependent mammary carcinoma in rats at 1.0 mg/kg/day; format: functional; how it was run: as §4
Rattus norvegicus [20] = assay: Percent partial remission of DMBA-induced hormone-dependent mammary carcinoma in rats at 4.0 mg/kg/day; format: functional; how it was run: as §4
Rattus norvegicus [21] = assay: Effect on DMBA-induced hormone-dependent mammary carcinoma tumor growth in rats at 4.0 mg/kg/day (initial tumor number); format: functional; how it was run: as §4
Rattus norvegicus [22] = assay: Percent partial remission of DMBA-induced hormone-dependent mammary carcinoma in rats at 2.0 mg/kg/day; format: functional; how it was run: as §4
Rattus norvegicus [23] = assay: Effect on DMBA-induced hormone-dependent mammary carcinoma tumor growth in rats at 4.0 mg/kg/day; format: functional; how it was run: as §4
Rattus norvegicus [24] = assay: Percent remission of DMBA-induced hormone-dependent mammary carcinoma in rats at 2.0 mg/kg/day; format: functional; how it was run: as §4
Rattus norvegicus [25] = assay: Percent unchanged DMBA-induced hormone-dependent mammary carcinoma in rats at 1.0 mg/kg/day; format: functional; how it was run: as §4
Rattus norvegicus [26] = assay: Percent unchanged DMBA-induced hormone-dependent mammary carcinoma in rats at 4.0 mg/kg/day; format: functional; how it was run: as §4
Rattus norvegicus [27] = assay: Effect on DMBA-induced hormone-dependent mammary carcinoma tumor growth in rats at 2.0 mg/kg/day (number of tumors at test beginning)
Rattus norvegicus [28] = assay: Percent progression of DMBA-induced hormone-dependent mammary carcinoma in rats at 2.0 mg/kg/day; format: functional; how it was run: as §4
Rattus norvegicus [29] = assay: Percent partial remission of DMBA-induced hormone-dependent mammary carcinoma in rats at 1.0 mg/kg/day; format: functional; how it was run: as §4
Rattus norvegicus [30] = assay: Percent unchanged DMBA-induced hormone-dependent mammary carcinoma in rats at 2.0 mg/kg/day; format: functional; how it was run: as §4
[31] = biological target: T1, Estrogen receptor (Mus musculus); assay: Antiuterotrophic activity in mice at 25 ug dose; format: functional; how it was run: as §2
Rattus norvegicus [32] = assay: Percent remission of DMBA-induced hormone-dependent mammary carcinoma in rats at 4.0 mg/kg/day; format: functional; how it was run: as §4
Mus musculus [33] = assay: Effect on estrogen and progesterone receptors positive hormone-dependent postmenopausal human mammary carcinoma tumor growth in nude mice at 1.0 mg/kg/day dose; format: functional; how it was run: as §1
Mus musculus [34] = assay: Effect on estrogen and progesterone receptors positive hormone-dependent postmenopausal human mammary carcinoma tumor growth in nude mice at 2.0 mg/kg/day; format: functional; how it was run: as §1
[35] = biological target: T1, Estrogen receptor (Mus musculus); assay: Percent inhibition of estrone-stimulated uterine growth in immature mouse at 25 ug dose; format: functional; how it was run: as §2
Rattus norvegicus [36] = assay: Effect on DMBA-induced hormone-dependent mammary carcinoma tumor growth in rats at 1.0 mg/kg/day; format: functional; how it was run: as §4
[37] = biological target: T1, Estrogen receptor (Mus musculus); assay: Antiuterotrophic activity in mice at 2.5 ug dose; format: functional; how it was run: as §2
[38] = biological target: T1, Estrogen receptor (Mus musculus); assay: Percent inhibition of estrone-stimulated uterine growth in immature mouse at 2.5 ug dose; format: functional; how it was run: as §2
Mus musculus [39] = assay: Effect on estrogen and progesterone receptors positive hormone-dependent postmenopausal human mammary carcinoma tumor growth in nude mice at 2.4 mg/kg/day; format: functional; how it was run: as §1
[40] = biological target: T1, Estrogen receptor (Mus musculus); assay: Uterotrophic activity in mice at 50 ug dose; format: functional, tissue-based; conditions: Uterus; how it was run: as §3
Mus musculus [41] = assay: Effect on estrogen and progesterone receptors positive hormone-dependent postmenopausal human mammary carcinoma tumor growth in nude mice at 2.6 mg/kg/day; format: functional; how it was run: as §1
[42] = biological target: T1, Estrogen receptor (Mus musculus); assay: Uterotrophic activity in mice at 1 ug dose; format: functional, tissue-based; conditions: Uterus; how it was run: as §2
[43] = biological target: T1, Estrogen receptor (Mus musculus); assay: Uterotrophic activity in mice at 500 ug dose; format: functional, tissue-based; conditions: Uterus; how it was run: as §3
[44] = biological target: T1, Estrogen receptor (Mus musculus); assay: Uterotrophic activity in mice at 80 ug dose; format: functional, tissue-based; conditions: Uterus; how it was run: as §3
[45] = biological target: T1, Estrogen receptor (Mus musculus); assay: Uterotrophic activity in mice at 8 ug dose; format: functional, tissue-based; conditions: Uterus; how it was run: as §3
[46] = biological target: T1, Estrogen receptor (Mus musculus); assay: Uterotrophic activity in mice at 800 ug dose; format: functional, tissue-based; conditions: Uterus; how it was run: as §3
Rattus norvegicus [47] = assay: Effect on DMBA-induced hormone-dependent mammary carcinoma tumor growth in rats at 0.5 mg/kg/day (initial tumor number); format: functional; how it was run: as §4
Rattus norvegicus [48] = assay: Percent remission of DMBA-induced hormone-dependent mammary carcinoma in rats at 0.5 mg/kg/day; format: functional; how it was run: as §4
Rattus norvegicus [49] = assay: Percent progression of DMBA-induced hormone-dependent mammary carcinoma in rats at 0.5 mg/kg/day (Percent of tumors with progression); format: functional; how it was run: as §4
Rattus norvegicus [50] = assay: Percent unchanged DMBA-induced hormone-dependent mammary carcinoma in rats at 0.5 mg/kg/day; format: functional; how it was run: as §4
Rattus norvegicus [51] = assay: Percent partial remission of DMBA-induced hormone-dependent mammary carcinoma in rats at 0.5 mg/kg/day; format: functional; how it was run: as §4
Rattus norvegicus [52] = assay: Effect on DMBA-induced hormone-dependent mammary carcinoma tumor growth in rats at 0.5 mg/kg/day; format: functional; how it was run: as §4
Rattus norvegicus [53] = assay: Effect on DMBA-induced hormone-dependent mammary carcinoma tumor number in rats at 0.5 mg/kg/day; format: functional; how it was run: as §4

Row | SMILES | inhibition [2] | Effect [3] | Effect [4] | Effect [5] | Effect [6] | Effect [7] | RBA [8] | inhibition [10] | inhibition [11] | Tumors (Rattus norvegicus [12]) | No. of tumors (Rattus norvegicus [14]) | Tumors (Rattus norvegicus [16]) | No. of tumors (Rattus norvegicus [17]) | No. of tumors (Rattus norvegicus [18]) | Tumors (Rattus norvegicus [19]) | Tumors (Rattus norvegicus [20]) | No. of tumors (Rattus norvegicus [21]) | Change (Rattus norvegicus [23]) | Tumors (Rattus norvegicus [25]) | Tumors (Rattus norvegicus [26]) | other results
1 | CCCCC1(c2cccc(OC(C)=O)c2)OC1(CCCC)c1cccc(OC(C)=O)c1 (stereo not given) | 0.4% | 32.4 | 19.8 | 42.4 | 42 | 34.3 | 0.8% | 38.8% | 2.2% | – | – | – | – | – | – | – | – | – | – | – | Tumor size (Mus musculus [1]): 3.37; Effect [9]: 35.5
2 | CC/C(=C(/CC)c1cccc(O)c1)c1cccc(O)c1 | – | 28.1 | – | – | 29.1 | – | 3.2% | 48% | 45.1% | 15% | 34 | 19% | 32 | 17 | 24% | 22% | 37 | -26% | 38% | 32% | No. of tumors (Rattus norvegicus [13]): 21; Change (Rattus norvegicus [15]): 2%; Tumors (Rattus norvegicus [22]): 26%; Tumors (Rattus norvegicus [24]): 25%; Number of tumors at test beginning (Rattus norvegicus [27]): 32; Tumors (Rattus norvegicus [28]): 17%; Tumors (Rattus norvegicus [29]): 23%; Tumors (Rattus norvegicus [30]): 32%; Effect [31]: 29.9; Tumors (Rattus norvegicus [32]): 27%; Tumor size (Mus musculus [33]): 2.78; Tumor size (Mus musculus [34]): 1.76; inhibition [35]: 42.8%; Tumors (Rattus norvegicus [36]): 40%; Effect [37]: 38.3; inhibition [38]: 18.7%
3 | CC(=O)Oc1cccc(/C(C)=C(\C)c2cccc(OC(C)=O)c2)c1 | – | – | – | – | – | – | 0.4% | – | – | – | – | – | – | – | – | – | – | – | – | – | Tumor size (Mus musculus [39]): 3.42
4 | CC/C(=C(/CC)c1cccc(OC(C)=O)c1)c1cccc(OC(C)=O)c1 | – | – | 24.3 | – | – | 32.7 | 2.2% | – | – | – | – | – | – | – | – | – | – | – | – | – | Effect [40]: 27.4; Tumor size (Mus musculus [41]): 2.3; Effect [42]: 15.9; Effect [43]: 42
5 | CCC1(c2cccc(O)c2)OC1(CC)c1cccc(O)c1 (stereo not given) | 2.7% | 27.6 | – | 42.2 | 33 | – | 5.4% | 52.5% | 34.3% | 76% | 10 | 15% | 31 | 4 | 10% | 12% | 29 | -16% | 0% | 12% | Effect [44]: 33; Effect [45]: 29.4; Effect [46]: 43.6; No. of tumors (Rattus norvegicus [47]): 27; Tumors (Rattus norvegicus [48]): 69%; Tumors (Rattus norvegicus [29]): 13%; Tumors (Rattus norvegicus [49]): 13%; Tumors (Rattus norvegicus [50]): 5%; Tumors (Rattus norvegicus [32]): 61%; Tumor size (Mus musculus [33]): 2.9; Tumor size (Mus musculus [34]): 1.85; Change (Rattus norvegicus [36]): -52%; Tumors (Rattus norvegicus [51]): 13%; Change (Rattus norvegicus [52]): 18%; No. of tumors (Rattus norvegicus [53]): 18
